From ChEMBL document CHEMBL3817826, “H2S-Donating Doxorubicins May Overcome Cardiotoxicity and Multidrug Resistance” (J Med Chem, 2016)
Calls of active or inactive are those of the source.

How the values were obtained:
H9c2 [1] = test: Cytotoxicity in rat H9c2 cells assessed as intracellular ROS accumulation at 5 uM incubated for 24 hrs in presence of hydroxocobalamin by DCFDA-AM probe-based fluorimetrical analysis relative to control; type: cell-based; conditions: h9c2, 24 h
In short: (§1)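 H9c2 cells held 24 h with 5 μM drug plus 100 μM hydroxocobalamin, then loaded with 5 μM DCFDA-AM for 30 min at 37 °C. Fluorescence read at 492/517 nm, expressed as nmol ROS/mg protein. Duplicate, n = 3.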

U2OS [2] = test: Cytotoxicity in human U2OS/DX30 cells at 5 uM incubated for 24 hrs by LDH release-based spectrofluorimetrical analysis; type: functional, cell-based
In short: (§2)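 Cells exposed 24 h to 5 μM drug in DMEM with 10% FBS at 37 °C, 5% CO2. Medium spun 12,000 × g 5 min. Cells sonicated in 82.3 mM triethanolamine phosphate-HCl pH 7.6. LDH in medium and lysate followed 6 min at 340 nm. Extracellular LDH reported as % of total dish activity, duplicate, n = 3, mean ± SD.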

U2OS [3] = test: Cytotoxicity in human U2OS/DX100 cells at 5 uM incubated for 24 hrs by LDH release-based spectrofluorimetrical analysis; type: functional, cell-based; in short: as §2
H9c2 [4] = test: Cytotoxicity in rat H9c2 cells at 5 uM incubated for 24 hrs by LDH release-based spectrofluorimetrical analysis relative to control; type: cell-based; conditions: h9c2, 24 h; in short: as §2
H9c2 [5] = test: Cytotoxicity in rat H9c2 cells assessed as intracellular ROS accumulation at 5 uM incubated for 24 hrs by DCFDA-AM probe-based fluorimetrical analysis relative to control; type: cell-based; conditions: h9c2, 24 h
In short: (§3)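 After 24 h at 5 μM, 1×10^6 cells in 0.5 mL PBS were loaded with 5 μM DCFDA-AM for 30 min at 37 °C, spun and resuspended. Fluorescence read at ex 492/em 517 nm, expressed as nmol ROS/mg cell protein. Duplicate, n = 3, mean ± SD.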

[6] = Drug uptake in human U2OS/DX580 cells at 5 uM incubated for 24 hrs by fluorimetrical analysis; type: ADME, cell-based
In short: (§4)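 Intracellular drug measured after 24 h exposure to 5 μM. Cell lysates read fluorimetrically at ex 475/em 553 nm with cell-free blank subtracted. Converted by calibration curve to nmol drug/mg cell protein. Duplicate, n = 3, mean ± SD.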

U2OS [7] = test: Induction of intracellular ROS accumulation in human U2OS cells at 5 uM incubated for 24 hrs by DCFDA-AM probe-based fluorimetrical analysis relative to control; type: functional, cell-based; in short: as §3
U2OS [8] = test: Induction of intracellular ROS accumulation in human U2OS/DX100 cells at 5 uM incubated for 24 hrs by DCFDA-AM probe-based fluorimetrical analysis relative to control; type: functional, cell-based; in short: as §3
H9c2 [9] = test: Cytotoxicity in rat H9c2 cells assessed as reduction in ROS level at 5 uM incubated for 24 hrs in presence of NAC by DCFDA-AM probe-based fluorimetrical analysis; type: cell-based; conditions: h9c2, 24 h
U2OS [10] = test: Induction of intracellular ROS accumulation in human U2OS/DX30 cells at 5 uM incubated for 24 hrs by DCFDA-AM probe-based fluorimetrical analysis relative to control; type: functional, cell-based; in short: as §3
H9c2 [11] = test: Cytotoxicity in rat H9c2 cells […] at 5 uM incubated for 24 hrs in presence of dexrazoxane by LDH release-based spectrofluorimetrical analysis relative to control; type: cell-based; conditions: h9c2, 24 h
H9c2 [12] = test: Drug uptake in rat H9c2 cells at 5 uM incubated for 24 hrs by fluorimetrical analysis; type: ADME, cell-based; conditions: h9c2, 24 h; in short: as §4
[13] = Drug uptake in human U2OS/DX100 cells at 5 uM incubated for 24 hrs by fluorimetrical analysis; type: ADME, cell-based; in short: as §4
H9c2 [14] = test: Cytotoxicity in rat H9c2 cells at 5 uM incubated for 24 hrs in presence of NAC by LDH release-based spectrofluorimetrical analysis relative to control; type: cell-based; conditions: h9c2, 24 h
U2OS [15] = test: Cytotoxicity in human U2OS/DX580 cells at 5 uM incubated for 24 hrs by LDH release-based spectrofluorimetrical analysis; type: functional, cell-based; in short: as §2
[16] = biological target: DNA topoisomerase 2-alpha (Homo sapiens) (UniProt P11388); test: Inhibition of human topoisomerase 2-mediated DNA cleavage at 5 uM using supercoiled pHOT1 plasmid as substrate by agarose gel electrophoresis
Sequence of DNA topoisomerase 2-alpha (Homo sapiens) (P11388 whole entry): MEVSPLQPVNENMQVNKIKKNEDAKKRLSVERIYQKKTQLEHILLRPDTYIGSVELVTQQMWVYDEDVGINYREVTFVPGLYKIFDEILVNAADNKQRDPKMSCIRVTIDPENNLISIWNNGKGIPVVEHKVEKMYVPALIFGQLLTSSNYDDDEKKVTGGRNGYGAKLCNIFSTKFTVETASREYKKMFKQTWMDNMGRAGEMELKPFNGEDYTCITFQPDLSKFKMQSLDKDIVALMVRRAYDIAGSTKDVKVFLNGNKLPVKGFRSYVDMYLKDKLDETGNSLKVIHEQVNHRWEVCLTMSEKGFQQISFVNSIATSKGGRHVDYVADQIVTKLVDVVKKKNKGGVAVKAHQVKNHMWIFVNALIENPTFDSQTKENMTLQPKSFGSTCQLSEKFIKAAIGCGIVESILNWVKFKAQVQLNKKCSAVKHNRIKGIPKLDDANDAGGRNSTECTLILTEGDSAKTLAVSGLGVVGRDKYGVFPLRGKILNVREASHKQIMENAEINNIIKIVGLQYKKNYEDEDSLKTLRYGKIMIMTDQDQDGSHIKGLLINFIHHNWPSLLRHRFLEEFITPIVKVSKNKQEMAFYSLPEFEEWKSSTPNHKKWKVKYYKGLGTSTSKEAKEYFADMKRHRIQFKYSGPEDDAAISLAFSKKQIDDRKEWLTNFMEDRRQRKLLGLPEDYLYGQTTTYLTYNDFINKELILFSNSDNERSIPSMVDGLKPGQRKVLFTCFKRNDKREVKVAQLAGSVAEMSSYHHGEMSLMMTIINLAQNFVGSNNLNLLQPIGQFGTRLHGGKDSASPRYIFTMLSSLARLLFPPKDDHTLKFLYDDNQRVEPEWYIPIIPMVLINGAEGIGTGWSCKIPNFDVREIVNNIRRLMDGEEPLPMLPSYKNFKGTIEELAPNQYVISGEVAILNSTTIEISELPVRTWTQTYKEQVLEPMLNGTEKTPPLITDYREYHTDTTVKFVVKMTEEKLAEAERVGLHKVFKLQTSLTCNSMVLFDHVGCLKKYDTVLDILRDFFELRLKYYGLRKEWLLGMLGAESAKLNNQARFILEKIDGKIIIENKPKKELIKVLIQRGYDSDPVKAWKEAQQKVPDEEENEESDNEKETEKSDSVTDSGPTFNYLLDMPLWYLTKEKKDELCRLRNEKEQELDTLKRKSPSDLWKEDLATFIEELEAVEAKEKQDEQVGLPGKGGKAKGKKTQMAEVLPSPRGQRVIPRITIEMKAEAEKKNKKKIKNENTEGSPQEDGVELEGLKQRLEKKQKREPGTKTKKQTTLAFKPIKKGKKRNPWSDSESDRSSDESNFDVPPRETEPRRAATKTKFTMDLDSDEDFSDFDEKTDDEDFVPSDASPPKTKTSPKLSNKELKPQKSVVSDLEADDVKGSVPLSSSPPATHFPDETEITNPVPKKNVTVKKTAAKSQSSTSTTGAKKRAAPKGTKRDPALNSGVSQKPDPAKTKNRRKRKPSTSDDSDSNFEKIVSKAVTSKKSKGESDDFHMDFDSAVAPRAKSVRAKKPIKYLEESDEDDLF

[17] = Drug uptake in human U2OS/DX30 cells at 5 uM incubated for 24 hrs by fluorimetrical analysis; type: ADME, cell-based; in short: as §4
U2OS [18] = test: Induction of intracellular ROS accumulation in human U2OS/DX580 cells at 5 uM incubated for 24 hrs by DCFDA-AM probe-based fluorimetrical analysis relative to control; type: functional, cell-based; in short: as §3
U2OS [19] = test: Activity at PgP in human […] cells assessed as Vmax measured per mg of protein incubated for 20 mins by fluorimetrical analysis; type: cell-based
In short: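 U-2OS/DX580 cells exposed 20 min to 0-50 μM drug, washed, intracellular doxorubicin read fluorimetrically; parallel dishes left a further 10 min at 37 °C before reading. Efflux rate (difference, nmol extruded/min/mg cell protein) plotted against initial concentration; Vmax and Km fitted. Means ± SD, n = 3.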

H9c2 [20] = test: Effect on doxorubicin accumulation in rat H9c2 cells at 5 uM incubated for 24 hrs by fluorimetrical analysis; type: functional, cell-based
H9c2 [21] = test: Reduction of doxorubicin-mediated cytotoxicity in rat H9c2 cells at 5 uM incubated for 24 hrs by LDH release-based spectrofluorimetrical analysis relative to control; type: functional, cell-based
U2OS [22] = test: Effect on doxorubicin accumulation in human U2OS/DX580 cells at 5 uM incubated for 24 hrs by fluorimetrical analysis; type: functional, cell-based
U2OS [23] = test: Reduction of doxorubicin-mediated ROS accumulation in human U2OS/DX100 cells at 5 uM incubated for 24 hrs by DCFDA-AM probe-based fluorimetrical analysis relative to control; type: functional, cell-based
H9c2 [24] = test: Cytotoxicity in rat H9c2 cells at 5 uM incubated for 24 hrs in presence of hydroxocobalamin by LDH release-based spectrofluorimetrical analysis relative to control; type: cell-based; conditions: h9c2, 24 h
In short: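 H9c2 cardiomyocytes given 5 μM drug for 24 h with 100 μM hydroxocobalamin as H2S scavenger. LDH measured at 340 nm over 6 min in medium and lysate. Extracellular activity taken as % of total, duplicate, n = 3.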

H9c2 [25] = test: Cytotoxicity in rat H9c2 cells at 5 uM coincubated with doxorubicin for 24 hrs in presence of hydroxocobalamin by LDH release-based spectrofluorimetrical analysis relative to control; type: cell-based; conditions: h9c2, 24 h
U2OS [26] = test: Reduction of doxorubicin-mediated ROS accumulation in human U2OS/DX580 cells at 5 uM incubated for 24 hrs by DCFDA-AM probe-based fluorimetrical analysis relative to control; type: functional, cell-based
H9c2 [27] = test: Cytotoxicity in rat H9c2 cells assessed as reduction in basal ROS level at 5 uM incubated for 24 hrs in presence of hydroxocobalamin by DCFDA-AM probe-based fluorimetrical analysis; type: cell-based; conditions: h9c2, 24 h; in short: as §1
U2OS [28] = test: Activity at PgP in human U2OS/[…] cells assessed as Vmax for doxorubicin measured per mg of protein incubated for 20 mins by fluorimetrical analysis (reference value: […] +/- […] nmol/min); type: cell-based
U2OS [29] = test: Increase in doxorubicin-mediated cytotoxicity in human U2OS/DX30 cells at 5 uM incubated for 24 hrs by LDH release-based spectrofluorimetrical analysis relative to control; type: functional, cell-based; in short: as §2
H9c2 [30] = test: Cytotoxicity in rat H9c2 cells assessed as reduction in basal ROS level at 5 uM incubated for 24 hrs by DCFDA-AM probe-based fluorimetrical analysis; type: cell-based; conditions: h9c2, 24 h; in short: as §3
U2OS [31] = test: Reduction of doxorubicin-mediated ROS accumulation in human U2OS/DX30 cells at 5 uM incubated for 24 hrs by DCFDA-AM probe-based fluorimetrical analysis relative to control; type: functional, cell-based
U2OS [32] = test: Increase in doxorubicin accumulation in human U2OS/DX100 cells at 5 uM incubated for 24 hrs by fluorimetrical analysis; type: functional, cell-based
U2OS [33] = test: Increase in doxorubicin accumulation in human U2OS/DX30 cells at 5 uM incubated for 24 hrs by fluorimetrical analysis; type: functional, cell-based
U2OS [34] = test: Increase in doxorubicin-mediated cytotoxicity in human U2OS/DX100 cells at 5 uM incubated for 24 hrs by LDH release-based spectrofluorimetrical analysis relative to control; type: functional, cell-based; in short: as §2
U2OS [35] = test: Effect on doxorubicin-mediated cytotoxicity in human U2OS/DX580 cells at 5 uM incubated for 24 hrs LDH release-based spectrofluorimetrical analysis relative to control; type: functional, cell-based; in short: as §2
U2OS [36] = test: Reduction of doxorubicin-mediated cytotoxicity in human U2OS cells at 5 uM incubated for 24 hrs by DCFDA-AM probe-based fluorimetrical analysis relative to control; type: functional, cell-based

COc1cccc2c1C(=O)c1c(O)c3c(c(O)c1C2=O)C[C@@](O)(C(=O)CO)C[C@@H]3O[C@H]1C[C@H](N)[C@H](O)[C@H](C)O1.Cl [DOXORUBICIN HYDROCHLORIDE]
Not Active: Drug uptake [6] | Drug uptake [13] | Drug uptake [17]
Toxic: Activity (H9c2 [1]) | Activity (H9c2 [4]) | Activity (H9c2 [5]) | Activity (H9c2 [11])
24.1 nmol/min/mg: Vmax (U2OS [19])
Non-toxic: Activity (H9c2 [9]) | Activity (H9c2 [14])
inactive: Activity (U2OS [2]) | Activity (U2OS [3]) | Activity (U2OS [8]) | Activity (U2OS [10]) | Activity (U2OS [15]) | inhibition [16] | Activity (U2OS [18])
active: Activity (U2OS [7])
Active: Drug uptake (H9c2 [12])

O=C(O)c1ccc(-c2ssc(=S)c2-c2ccccc2)cc1
active: Activity (H9c2 [21]) | Activity (U2OS [23]) | Activity (U2OS [26]) | Activity (U2OS [29]) | Activity (U2OS [31]) | Activity (U2OS [32]) | Activity (U2OS [33]) | Activity (U2OS [34]) | Activity (U2OS [36])
Non-toxic: Activity (H9c2 [4]) | Activity (H9c2 [30])
inactive: Activity (H9c2 [20]) | Activity (U2OS [22]) | Activity (U2OS [35])
16 nmol/min/mg: Vmax (U2OS [28])
Toxic: Activity (H9c2 [24]) | Activity (H9c2 [25]) | Activity (H9c2 [27])
